Hits are enriched below; roughly 9.6% of the tested compounds scored in any of these assays.
TNAP inh no acc – human TNAP enzyme inhibitors, primary screen, biochemical, luminescent, no phosphate acceptor, uHTS | Alkaline phosphatase, tissue-nonspecific isozyme (Homo sapiens), P05186 | purified TNAP, CDP-star luminescence, 30 min | inhibition, % at 20 µM | hit rate 0.26% among 200,000;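 active means tissue-nonspecific alkaline phosphatase inhibition above about 50% at 20 µM in the single-dose screen, limit read from the data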
Target sequence (P05186 whole entry, looked up): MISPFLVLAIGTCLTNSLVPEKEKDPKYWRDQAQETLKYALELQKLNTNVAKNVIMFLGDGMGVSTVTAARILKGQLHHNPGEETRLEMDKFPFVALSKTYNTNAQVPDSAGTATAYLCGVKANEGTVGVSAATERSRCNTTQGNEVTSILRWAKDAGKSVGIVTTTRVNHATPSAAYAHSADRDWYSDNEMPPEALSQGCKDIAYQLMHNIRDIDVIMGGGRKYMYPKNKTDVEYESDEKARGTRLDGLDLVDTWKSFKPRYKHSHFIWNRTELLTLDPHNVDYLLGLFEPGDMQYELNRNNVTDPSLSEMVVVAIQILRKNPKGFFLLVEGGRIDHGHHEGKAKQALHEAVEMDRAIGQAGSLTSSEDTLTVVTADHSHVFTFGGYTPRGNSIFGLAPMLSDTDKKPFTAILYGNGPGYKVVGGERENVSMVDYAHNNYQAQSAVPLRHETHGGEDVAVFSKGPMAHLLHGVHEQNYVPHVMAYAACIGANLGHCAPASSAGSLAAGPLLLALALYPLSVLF
TNAP act hiacc – TNAP activators at high phosphate acceptor level, primary screen, biochemical, luminescence, uHTS; Alkaline phosphatase, tissue-nonspecific isozyme (Homo sapiens), P05186; purified TNAP, CDP-star luminescence, 1 M DEA, 30 min; active compounds read high; 0 = EDTA background, 1 = DMSO-only activity; activation factor at 20 µM; 200,000 tested, under 10 active; AID 1136, 2008;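 active means activation factor at least 2 at 20 µM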
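Control set: EDTA negative control, DMSO positive control / Assay system: human TNAP / Quantity: TNAP 1/800 final / Evaluation: TNAP activation factor scaled between EDTA and DMSO control wells / Measured by: luminescent substrate turnover signal / Compound dosing: one dose, 20 µM / Times: 30 min enzyme reaction at room temperature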
PTEN del growth – growth suppression of PTEN-null HCT116, primary screen, cell-based, CellTiter-Glo; viability, % at 10 µM; AID 827, 2007; hit rate 1.2% among 140,000; HCT116 PTEN-null viability, 60 h; active compounds read low;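 active means viability at or below a set limit, 4 SD under the median of all tested compounds, cut at about 3.7% in these data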;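 further: PTEN knockout HCT116 line with beta catenin targeted HCT116 as companion control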
L major viab – Leishmania major promastigote growth inhibition, primary screen. Leishmania major promastigotes, resazurin fluorescence viability. inhibition, % at 10 µM. hit rate 9% among 200,000. AID 1063, 2008; in the data active means inhibition above about 50%;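 further: promastigotes grown with compound for 44 hours at 28 °C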
TNAP inh hiacc – human TNAP enzyme inhibitors, primary screen, biochemical, luminescent, high phosphate acceptor level, uHTS | Alkaline phosphatase, tissue-nonspecific isozyme (Homo sapiens), P05186 | purified TNAP, CDP-star luminescence, 1 M DEA | inhibition, % at 20 µM | hit rate 0.03% among 200,000 | AID 1135, 2008;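 active means over 50% inhibition of tissue-nonspecific alkaline phosphatase at 20 µM in the single-dose screen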
HCT116 bCat-KO – primary screen for growth suppressors in beta-catenin knockout HCT116 cells (colon tumor, human); HCT116 beta-catenin knockout viability, CellTiter-Glo, 60 h; active compounds read low; viability, % at 10 µM; hit rate 1.5% among 140,000; AID 818, 2007;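 active means viability at or under a set limit, the compound median less 4 SD, cut at about 6% in these data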
A number is an active result.

`O=C(NCCCn1ccnc1)c1cc(-c2ccc(Cl)cc2)nc2ccccc12` gave TNAP inh no acc inactive, TNAP act hiacc inactive, PTEN del growth inactive, L major viab 98, TNAP inh hiacc inactive and HCT116 bCat-KO inactive.
For Cc1ccc(S(=O)(=O)N2CCN(Cc3ccsc3)CC2)cc1 the results were TNAP inh no acc inactive, TNAP act hiacc inactive, L major viab inactive and TNAP inh hiacc inactive.
`Cc1sc2nc(CN3CCCC3)nc(N3CCN(S(=O)(=O)c4cccs4)CC3)c2c1C` gave TNAP inh no acc inactive, TNAP act hiacc inactive, PTEN del growth inactive, L major viab 56, TNAP inh hiacc inactive and HCT116 bCat-KO inactive.
Screening O=C(Oc1cccc2cccnc12)c1cccc(N2C(=O)C3C4CCC(C4)C3C2=O)c1 (stereo not given) returned TNAP inh no acc inactive, TNAP act hiacc inactive, PTEN del growth 2.1, L major viab 97, TNAP inh hiacc inactive and HCT116 bCat-KO 4.5.
`c1ccc(CCn2nnnc2C(c2cccs2)N2CCN(Cc3ccc4c(c3)OCO4)CC2)cc1` (stereo not given) gave TNAP inh no acc inactive, TNAP act hiacc inactive, PTEN del growth inactive, L major viab 80, TNAP inh hiacc inactive and HCT116 bCat-KO inactive.
Cc1ccc(Sc2ccc(C(=O)NC(C)C)cc2[N+](=O)[O-])cc1 was read as TNAP inh no acc inactive, TNAP act hiacc inactive, PTEN del growth inactive, L major viab inactive, TNAP inh hiacc inactive and HCT116 bCat-KO inactive.
For Cc1nc2ccccn2c1C(=O)N/N=C/c1ccc([N+](=O)[O-])o1 the results were TNAP inh no acc inactive, TNAP act hiacc inactive, L major viab 100 and TNAP inh hiacc inactive.
`COC(=O)N/N=C(\C)c1ccc2ccccc2c1OC(F)F` gave TNAP inh no acc inactive, TNAP act hiacc inactive, PTEN del growth inactive, L major viab 55.7, TNAP inh hiacc inactive and HCT116 bCat-KO inactive.
CCOc1ccc(/C=C/C(=O)c2ccc(-c3ccccc3)cc2)cc1 was read as TNAP inh no acc inactive, TNAP act hiacc inactive, PTEN del growth inactive, L major viab inactive, TNAP inh hiacc inactive and HCT116 bCat-KO inactive.
`CCOC(=O)CSc1ccc(C(=O)N2CCN(C)CC2)cc1[N+](=O)[O-]` gave TNAP inh no acc inactive, TNAP act hiacc inactive, L major viab inactive and TNAP inh hiacc inactive.
`Cc1ccc(CNc2ccc(N3C(=O)CCCC3=O)cc2[N+](=O)[O-])cc1` gave TNAP inh no acc inactive, TNAP act hiacc inactive, PTEN del growth inactive, L major viab inactive, TNAP inh hiacc inactive and HCT116 bCat-KO inactive.
CC(=O)OCCCNc1cc(Sc2nc3ccccc3s2)c2nonc2c1[N+](=O)[O-] was read as TNAP inh no acc inactive, TNAP act hiacc inactive, PTEN del growth inactive, L major viab 65.0, TNAP inh hiacc inactive and HCT116 bCat-KO 3.7.
`CC12C(=O)N(c3ccc(OC(=O)c4ccco4)cc3)C(=O)C1C1c3ccccc3C2c2ccccc21` (stereo not given) gave TNAP inh no acc inactive, TNAP act hiacc inactive, PTEN del growth inactive, L major viab 58, TNAP inh hiacc inactive and HCT116 bCat-KO inactive.
`Cc1ccc2nc(Cl)c3cc(C(=O)N(CCN(C)C)Cc4ccco4)sc3c2c1` gave TNAP inh no acc inactive, TNAP act hiacc inactive, L major viab 65 and TNAP inh hiacc inactive.
Screening CC1CCCN(C2=NC(=O)/C(=C/c3cn(-c4ccccc4)nc3-c3cccc(S(=O)(=O)N(C)C)c3)S2)C1 (stereo not given) returned TNAP inh no acc inactive, TNAP act hiacc inactive, PTEN del growth inactive, L major viab 69.1, TNAP inh hiacc inactive and HCT116 bCat-KO inactive.
COc1cc(C)c(Cl)cc1S(=O)(=O)n1cnc(C)c1 was read as TNAP inh no acc inactive, TNAP act hiacc inactive, PTEN del growth inactive, L major viab 89, TNAP inh hiacc inactive and HCT116 bCat-KO inactive.
Screening Cc1oc(/C=N/NS(=O)(=O)c2ccccc2)cc1Br returned TNAP inh no acc inactive, TNAP act hiacc inactive, PTEN del growth inactive, L major viab 63, TNAP inh hiacc inactive and HCT116 bCat-KO inactive.
Cc1ccc(/C=N/Nc2ccc3ccccc3n2)o1 was read as TNAP inh no acc inactive, TNAP act hiacc inactive, L major viab 63.5 and TNAP inh hiacc inactive.
`OCC1(Cc2ccccc2)CCCN(Cc2ccc(-c3ccco3)cc2)C1` (stereo not given) gave TNAP inh no acc inactive, TNAP act hiacc inactive, L major viab 80 and TNAP inh hiacc inactive.
Screening O=C(N=Nc1c(O)[nH]c2ccc(Br)cc12)c1cc(-c2cccs2)nc2ccccc12 returned TNAP inh no acc inactive, TNAP act hiacc inactive, L major viab inactive and TNAP inh hiacc inactive.
CC(C)CNC(=O)COC(=O)c1ccc(F)cc1Cl was read as TNAP inh no acc inactive, TNAP act hiacc inactive, L major viab inactive and TNAP inh hiacc inactive.
For CC(C)(C)CC(C)(C)NCC(=O)Nc1c2c(nc3ccccc13)CCC2 the results were TNAP inh no acc inactive, TNAP act hiacc inactive, L major viab inactive and TNAP inh hiacc inactive.
For Cc1cc(/C=C\c2nc(O)c([N+](=O)[O-])c(=O)[nH]2)c(C)n1-c1ccccc1 the results were TNAP inh no acc inactive, TNAP act hiacc inactive, L major viab inactive and TNAP inh hiacc inactive.
Screening CN(Cc1cccs1)C(=O)/C=C/c1ccccc1[N+](=O)[O-] returned TNAP inh no acc inactive, TNAP act hiacc inactive, L major viab inactive and TNAP inh hiacc inactive.
COc1cc(OC)cc(N(C(=O)C2COc3ccccc3O2)C(C(=O)NC2CCCCC2)c2ccc(O)cc2)c1 (stereo not given) was read as TNAP inh no acc inactive, TNAP act hiacc inactive, PTEN del growth inactive, L major viab 64, TNAP inh hiacc inactive and HCT116 bCat-KO inactive.
Cc1ccc(NC(=O)CSc2nnc(CNC(=O)c3cccs3)o2)c(C)c1 was read as TNAP inh no acc inactive, TNAP act hiacc inactive, L major viab inactive and TNAP inh hiacc inactive.
For Cc1ccc(NC(=O)Cn2cnc3sc(C(=O)NCCN(C)C)c(C)c3c2=O)cc1Cl the results were TNAP inh no acc inactive, TNAP act hiacc inactive, PTEN del growth inactive, L major viab 76, TNAP inh hiacc inactive and HCT116 bCat-KO inactive.
`CS(=O)(=O)N(CC(=O)N1CCN(C(c2ccccc2)c2ccccc2)CC1)C1CCCCC1` gave TNAP inh no acc inactive, TNAP act hiacc inactive, PTEN del growth inactive, L major viab 91.8, TNAP inh hiacc inactive and HCT116 bCat-KO inactive.
`COc1ccc(NC(=O)CC2C(=O)N(c3ccc(OC)cc3)C(=O)N2Cc2ccc(OC)c(OC)c2)cc1` (stereo not given) gave TNAP inh no acc inactive, TNAP act hiacc inactive, L major viab inactive and TNAP inh hiacc inactive.
